# M5 antag – blocks acetylcholine activation of human M5 receptor; P08912; CHO-hM5 cells, Fluo-8 calcium fluorescence, ACh EC80; inhibition, % at 3 µM; actives 0.59% (n = 360,000);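 active means inhibition above a per-plate cutoff, the mean of that plate's test compounds plus 3 SD, cut at about 27% in these data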
# M5 PAM – CHRM5 positive allosteric modulation. P08912. CHO-K1 hM5, Fluo-8 calcium, ACh EC20 PAM; 0% = ACh EC20, 100% = ACh EC100. activation, % at 3 µM. actives 0.3% (n = 360,000). AID 624038;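 active means activation above the run cutoff, the mean activation of all test compounds plus 3 SD, cut at about 18% in these data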
#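 system = human M5 receptor in CHO-K1 cells | compound = one concentration, 3 µM final (nominal) | schedule = Post-acetylcholine fluorescence recording 140 s | signal = Fluo-8 calcium dye fluorescence, kinetic read | benchmarks = low control EC20 acetylcholine (0%), high control EC100 acetylcholine (100%) | repeats = singlicate, one well per test compound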
# CHRM1 antagonist – human CHRM1 antagonism; P11229; CHO-K1 hM1, Fluo-8 calcium fluorescence, ACh EC80 antagonist; inhibition, % at 3 µM; actives 1.3% (n = 360,000); AID 588852;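 active means percent inhibition above its own plate's cutoff, namely the mean of that plate's compound wells plus 3 SD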;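 further: peak over basal fluorescence ratio during 140 s after agonist addition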
# Target sequence (P11229 whole entry, looked up): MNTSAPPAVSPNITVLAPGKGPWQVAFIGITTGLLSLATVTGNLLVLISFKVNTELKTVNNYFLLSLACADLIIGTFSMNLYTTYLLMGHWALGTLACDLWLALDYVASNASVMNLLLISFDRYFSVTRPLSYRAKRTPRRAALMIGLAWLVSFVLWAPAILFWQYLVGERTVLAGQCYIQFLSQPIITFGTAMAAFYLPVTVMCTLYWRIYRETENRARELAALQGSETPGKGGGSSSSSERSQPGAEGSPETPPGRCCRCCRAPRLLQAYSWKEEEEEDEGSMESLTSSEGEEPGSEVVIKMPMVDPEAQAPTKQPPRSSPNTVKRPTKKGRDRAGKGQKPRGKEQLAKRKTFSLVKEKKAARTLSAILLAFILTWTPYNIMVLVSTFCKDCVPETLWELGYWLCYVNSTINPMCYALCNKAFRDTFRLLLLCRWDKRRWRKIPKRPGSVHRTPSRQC
# CHRM1 PAM – human CHRM1 positive allosteric modulation; CHO-K1 hM1, Fluo-8 calcium fluorescence, ACh EC20; 0% = ACh EC20, 100% = maximal ACh; actives 0.088% (n = 360,000); activation, % at 3 µM; P11229; in the data active means activation above about 19%, passing the limit was not always enough
# M1 ag – activates human CHRM1 receptor; P11229; CHO-K1 hM1, Fluo-8 calcium fluorescence, agonist mode; 0% DMSO, 100% acetylcholine EC100; activation, % at 3 µM; actives 0.33% (n = 360,000);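 active means activation above the run's mean compound activation plus 3 SD, cut at about 16% in these data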;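 further: peak over basal fluorescence ratio within a 140 s kinetic read after compound addition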
# M5 ag – agonists of human muscarinic M5 receptor (CHRM5) | P08912 | CHO-K1 hM5 cells, Fluo-8 calcium fluorescence; 0% DMSO wells, 100% maximal acetylcholine response | activation, % at 3 µM | actives 0.19% (n = 360,000) | AID 624037;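 active means activation above the run's mean over test compounds plus 3 SD, cut at about 23% in these data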;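 further: signal is peak over basal fluorescence ratio across the kinetic read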
# A number is an active result; n = inactive; x = no result shown. Hits are enriched below; roughly 2% of the tested compounds scored in any of these assays.
SMILES,M5 antag,M5 PAM,CHRM1 antagonist,CHRM1 PAM,M1 ag,M5 ag
Cc1ccsc1-c1cc2nc(Nc3ccc(F)cc3)n(C)c(=O)c2s1,n,n,n,n,n,n
Nc1ccn([C@@H]2O[C@H](C(=O)N[C@H](CO)c3ccccc3)[C@@H](O)[C@H]2O)c(=O)n1,n,n,n,n,n,n
O=C(NCC(F)(F)F)C1C(=O)Nc2ccccc2C(=O)N1Cc1ccccc1 (centres undefined),n,n,x,x,x,n
CCOC(=O)C1CCCN(Cc2cc(OC)c(O)c(OC)c2)C1 (centres undefined),n,n,n,n,42.1,n
COCC(=O)N1C[C@@H](C)[C@@H](OC)CN(C)C(=O)c2ccc(NC(=O)c3cnccn3)cc2OC[C@H]1C,n,n,x,x,x,n
S=C(NCc1ccco1)Nc1cc(Cl)c(Cl)cc1Cl,33,n,n,n,n,n
Cc1ccc(OCCN2CCN(c3ncnc4sc(C)c(C)c34)CC2)cc1,31.9,n,17.3,n,n,n
CN(c1ccccc1)S(=O)(=O)c1cccc(NS(=O)(=O)c2cccc(C(=O)O)c2)c1,n,23,n,n,n,n
Cc1ccc(S(=O)(=O)C[C@@H]2OC[C@H](CO)N2S(=O)(=O)c2ccc(C)cc2)cc1,n,n,x,x,x,n
Fc1ccc(N2CCN(C3=Nc4cccc5cccc3c45)CC2)cc1,n,n,88,n,n,n
Cc1cc(N2CCOCC2)ccc1/C=C\[N+](=O)[O-],30.8,n,n,n,n,n
C(#CCN1CCOCC1)COCCCOC(c1ccccc1)c1ccccc1,n,n,n,n,n,n
COc1ccc(/C=C2/SC(=O)N(CC(=O)NCCC(C)C)C2=O)cc1OC,n,n,n,n,n,n
CCCCC1(Cc2ccc([N+](=O)[O-])cc2)C(=O)N(c2ccccc2)N(c2ccccc2)C1=O,n,n,35.9,n,n,n
CCOC(=O)c1sc2nc(NC(=O)C(C)(C)C)sc2c1C,n,n,32.2,n,n,n
O=C(Cn1c(=O)cnc2ccccc21)Nc1cc(Cl)ccc1N1CCOCC1,n,n,n,n,n,n
NC(Cc1ccc(C(F)(F)F)cc1)c1csc(NC(=O)NCCc2ccccc2)n1 (centres undefined),n,n,n,n,n,n
CCc1ccc(OCC(=O)Nc2ccc(-c3cc4ccccc4oc3=O)c(OC)c2)cc1,31,n,n,n,n,n
CC(C)(C)C(=O)/C=c1\s/c(=C\c2ccc(-c3ccc([N+](=O)[O-])cc3)o2)c(=O)n1CC(=O)NC(N)=O,32,n,39,n,23,n
CCOC(=O)c1[nH]c2ccc(Br)cc2c1NC(=O)CNC,n,n,n,n,n,n
COc1ccc(NC(=O)C2C3C=CC(C3)C2C(=O)O)cc1 (centres undefined),n,n,n,n,n,n
CCCS(=O)(=O)NC(=O)C1(C)CCCN(C(=O)c2cc(F)ccc2C)C1 (centres undefined),n,n,n,n,n,n
COc1ccc(NS(=O)(=O)c2ccc(N3CCCC3=O)cc2)cn1,28,n,n,n,n,n
COc1ccc(C(CNc2ccc(S(=O)(=O)N3CCCC3)cc2[N+](=O)[O-])N2CCCC2)cc1 (centres undefined),32.2,n,74.7,n,n,n
O=C(NCc1cccnc1)c1cc(C2CCCCN2S(=O)(=O)c2cccs2)on1 (centres undefined),n,n,n,n,n,n
SMILES,M5 antag,M5 PAM,CHRM1 antagonist,CHRM1 PAM,M1 ag,M5 ag
CCCCCCCCCn1ccc(=N)cc1,n,n,40,n,n,n
CCOC(=O)c1cc(-c2ccccc2)sc1NC(=O)C(C)OC(=O)c1cccc(S(=O)(=O)N(C)C)c1 (centres undefined),n,20,n,n,n,n
O=C(C[C@H]1C(=O)N(Cc2ccccc2)C[C@@H]1Cc1ccccc1)Nc1ccc(Br)cc1,n,n,n,n,n,n
CC(C)Oc1ccccc1/C=N/NC(=O)c1ccc(F)cc1,n,n,n,22.0,n,n
CC(=O)Nc1cccc(NC(=O)c2cc(-c3cccnc3)nc3ccc(Br)cc23)c1,n,n,41.6,n,n,n
COc1nc(-c2ccc(C)cc2)ccc1-c1noc(-c2ccco2)n1,n,28,n,n,n,n
O=C(COC(=O)c1ccccc1SCC(=O)N1CCCC1)Nc1ccc(OC(F)F)cc1,n,n,n,n,n,n
NC(CCc1ccccc1)c1csc(Nc2nccc(C(F)(F)F)n2)n1 (centres undefined),n,n,n,n,n,n
CCOC(=O)c1[nH]c2ccc(OC)cc2c1NC(C)=O,n,n,n,n,n,n
Cc1ccc(S(=O)(=O)N2C[C@@H]3CCCC[C@@H]3[C@@H](C)[C@H]2c2cn(Cc3ccccc3)c3ncccc23)cc1,n,n,n,29,n,n
CC(NC(=O)c1ccccc1NC(=O)CN1CCN(c2ccccc2O)CC1)c1ccccc1 (centres undefined),n,n,n,n,n,n
CCOc1ccc2[nH]c3c(NCCCOC)ncnc3c2c1,n,n,n,n,n,n
CCOCCCNC(=O)C1c2ccccc2Oc2ccccc21,n,n,n,n,n,n
O=C(Oc1ccc(Br)cc1C(=S)N1CCCC1)c1ccccc1F,n,n,n,n,n,n
CN(c1ccccc1)S(=O)(=O)c1cccc(C(=O)NC2CCCCC2)c1,n,n,n,n,n,n
Cc1c(C(=O)NCc2ccccc2C(F)(F)F)sc(=O)n1Cc1ccc(Cl)c(Cl)c1,n,n,n,n,n,n
Cc1c(C(=O)NCCC2=CCCCC2)oc2ccc(S(=O)(=O)N3CCOCC3)cc12,28,n,42,n,n,n
CC12CC3CC1C(C(=O)O2)C3C(=O)O (centres undefined),n,n,n,n,n,n
O=[N+]([O-])c1c(Nc2ccc(O)cc2)cc(Cl)c2nonc12,43,n,42,n,n,n
CCc1ccc(C2CC3C(CN2S(=O)(=O)c2ccc(C)cc2)C(=O)CC(c2ccc(CC)cc2)N3S(=O)(=O)c2ccc(C)cc2)cc1 (centres undefined),n,n,x,x,x,n
CCOC(=O)c1sc(NS(=O)(=O)c2ccccc2)nc1C,n,n,n,n,n,n
Cc1nc2scc(C)n2c(=O)c1S(=O)(=O)NCC1CCN(Cc2ccc(Cl)cc2)CC1,n,n,44,n,n,n
O=C(NCC1CCN(Cc2ccc(Cl)cc2)CC1)C1CCCN(c2ncnc3c2nc2n3CCCCC2)C1 (centres undefined),n,n,103,n,n,n
